Only some compounds are listed: those with a hit (about 3.8% of all), similar ones and a draw of the others.
rCAG binder = r(CAG) repeat RNA binding. TO-PRO-1 dye displacement fluorescence. inhibition, % at 3 µM. 370,000 compounds, 1.3% hits;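 active = inhibition above the plate cutoff, the mean of all test compounds on that plate plus 3 SD, cut at about 35% in these data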;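 note: higher means more dye released from RNA so lower well fluorescence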
V-ATPase pH = regulators of yeast V-ATPase proton transport; response, % at 10 µM; S. cerevisiae, pHLuorin cytosolic pH fluorescence; 350,000 compounds, 0.37% hits; in the data active = response mostly above about 7.3%, no sharp cut-off; inactive = mostly below about 5.4%; note: actives read high
Exocytosis inh = blocks lytic granule exocytosis | TALL-104 LAMP-1 surface exposure, flow cytometry; cells stimulated with thapsigargin and PMA | inhibition, % at 10 µM | 360,000 compounds, 0.66% hits | AID 651702;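 active = inhibition above about 55%, limit read from the data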
T cell HTS = T cell immune modulators affecting CD8 T cell-vesicle binding; 2C CD8+ T cell-vesicle binding, flow cytometry; stronger effect = lower value; response (vesicle binding), % at 7 µM; 330,000 compounds, 0.068% hits;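 active = response, share of CD8 T cells binding vesicles, and their 90th percentile fluorescence all below set limits, cut at about 80% in these data, passing the limit was not always enough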;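 note: values below 100% mean blocked vesicle binding to the CD8+ T cells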
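Material: 2C TCR transgenic mouse naive CD8+ T cells, MACS-purified. Also added: QL9-charged Drosophila Ld/ICAM-1/B7-1 vesicles. Timing: binding 1.5 h at 37 °C. Measured by: high-throughput flow cytometry with anti-B7-1 and anti-CD8 staining. Read-out: percent CD8+ FL2 mean versus row control. Controls: Unloaded micro-vesicles (low), QL9 vesicles with 0.7% DMSO (high).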
Beta2AR agonist = activates human beta-2 adrenergic receptor causing internalization; Am2.2-beta2AR cells, FAP receptor internalization, flow cytometry; 340,000 compounds, 0.43% hits; response, % (concentration not given with the values);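 active = response above a set limit, near 3 SD of response in nonfluorescent compounds, cut at about 42% in these data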
Target sequence (P07550 whole entry, looked up): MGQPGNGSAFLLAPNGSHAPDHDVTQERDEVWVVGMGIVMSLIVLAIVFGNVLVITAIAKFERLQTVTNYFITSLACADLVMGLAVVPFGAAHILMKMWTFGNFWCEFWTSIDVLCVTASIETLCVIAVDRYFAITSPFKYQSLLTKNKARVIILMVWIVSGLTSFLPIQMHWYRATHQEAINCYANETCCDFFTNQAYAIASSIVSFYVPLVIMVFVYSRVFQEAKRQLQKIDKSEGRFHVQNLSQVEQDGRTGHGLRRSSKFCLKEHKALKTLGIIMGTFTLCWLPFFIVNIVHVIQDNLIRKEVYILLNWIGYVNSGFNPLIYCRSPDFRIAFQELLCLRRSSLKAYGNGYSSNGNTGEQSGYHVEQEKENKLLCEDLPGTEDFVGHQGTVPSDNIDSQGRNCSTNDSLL
MPTP inh = inhibitors of mitochondrial permeability transition pore; 360,000 compounds, 1.4% hits; inhibition, % at 10 µM; isolated mouse mitochondria, Ca2+ swelling absorbance, 30 min; AID 602449;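 active = inhibition of 50% or more, scaled per plate between neutral and stimulator controls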
MPTP counter = Rhodamine 123 counter-screen of mitochondrial pore hits; shares compounds with MPTP inh; isolated mitochondria, membrane potential, Rhodamine 123 fluorescence; inhibition, % at 10 µM; 5,000 compounds, 78% hits; in the data active = inhibition above about 22%
MPTP swell DR = dose response confirmation of mitochondrial permeability transition pore inhibitors. shares compounds with MPTP inh. isolated mitochondria swelling, absorbance. IC50, µM. 780 compounds, 58% hits. AID 651561; in the data active = IC50 below about 20 µM
MPTP cs DR = counter-screen for mitochondrial permeability transition pore inhibitors, dose response; shares compounds with MPTP inh; isolated mitochondria counterscreen, fluorescence read-out; 780 compounds, 49% hits; IC50, µM; in the data active = IC50 below about 80 µM
A number is an active result.

Cc1cc(Nc2ccc(C(=O)O)cc2)nc(N)n1 was read as rCAG binder inactive, V-ATPase pH inactive, Exocytosis inh inactive, T cell HTS inactive, Beta2AR agonist inactive and MPTP inh inactive.
Screening O=C(Nc1ccc(OC(F)F)c(Cl)c1)C(c1ccccc1)c1ccccc1 returned rCAG binder inactive, V-ATPase pH inactive, Exocytosis inh inactive, T cell HTS inactive, Beta2AR agonist inactive, MPTP inh 83 and MPTP counter 90.
`O=C(NC1CCCCCCC1)c1cc(COc2ccc3ncccc3c2)on1` gave rCAG binder inactive, V-ATPase pH inactive, Exocytosis inh inactive, Beta2AR agonist inactive, MPTP inh 102 and MPTP counter 99.
For N#Cc1ccccc1NC(=O)Nc1cccc(Cl)c1 the results were rCAG binder inactive, V-ATPase pH inactive, Exocytosis inh inactive, T cell HTS inactive, Beta2AR agonist inactive and MPTP inh inactive.
`CC(C)N1CC2(CC(c3ccccc3F)=NO2)CN1C(=O)c1ccc(C(C)(C)C)cc1` (configuration not stated) gave rCAG binder inactive, V-ATPase pH inactive, Exocytosis inh inactive and MPTP inh inactive.
Screening O=[N+]([O-])c1ccc(-c2c(O)c3ccccc3c3nc4ccccc4nc23)cc1 returned rCAG binder inactive, V-ATPase pH inactive, Exocytosis inh inactive, T cell HTS inactive, Beta2AR agonist inactive, MPTP inh 74 and MPTP counter 37.
Screening Cc1cc(C)cc(NC(=O)C2(c3ccccc3)CC2(Cl)Cl)c1 (configuration not stated) returned rCAG binder inactive, V-ATPase pH inactive, Exocytosis inh inactive, T cell HTS inactive, Beta2AR agonist inactive, MPTP inh 71 and MPTP counter 76.
Screening Cc1cccc(N2CCN(C(=O)CSCc3c(C)noc3C)CC2)c1C returned V-ATPase pH inactive, Exocytosis inh inactive, T cell HTS inactive, Beta2AR agonist inactive, MPTP inh 90 and MPTP counter 75.
For CC(C)CCNC(=S)Nc1ccc([N+](=O)[O-])cc1 the results were rCAG binder inactive, V-ATPase pH inactive, Exocytosis inh inactive, T cell HTS inactive, Beta2AR agonist inactive, MPTP inh 98 and MPTP counter 85.
Screening CN(CC(=O)Nc1ccc(Cl)c(Cl)c1)C(=O)C12CC3CC(CC(C3)C1)C2 returned rCAG binder inactive, V-ATPase pH inactive, Exocytosis inh inactive, T cell HTS inactive, Beta2AR agonist inactive, MPTP inh 64 and MPTP counter 83.
`O=S1(=O)c2ccc(N3CCSCC3)cc2Oc2ccccc2CN1Cc1cn(Cc2cccc(C(F)(F)F)c2)nn1` gave rCAG binder inactive.
COC(=O)CN1C(=O)N/C(=C/c2ccc(C)o2)C1=O was read as rCAG binder inactive, V-ATPase pH inactive, Exocytosis inh inactive, T cell HTS inactive, Beta2AR agonist inactive and MPTP inh inactive.
CCOc1cc(/C=C2\C(=N)N3N=C(N4CCCCC4)SC3=NC2=O)ccc1OC(=O)c1ccco1 was read as rCAG binder inactive, V-ATPase pH inactive, Exocytosis inh inactive, T cell HTS inactive, Beta2AR agonist inactive and MPTP inh inactive.
Screening O=[N+]([O-])c1cc(-c2n[nH]c(-c3ccccc3)n2)cc([N+](=O)[O-])c1 returned rCAG binder inactive, V-ATPase pH inactive, Exocytosis inh inactive, T cell HTS inactive, Beta2AR agonist inactive, MPTP inh 72, MPTP counter inactive, MPTP swell DR 20 and MPTP cs DR <2.5.
Nc1[nH]c(C(=O)c2ccccc2)c(-c2ccc(F)cc2)c1C(=O)c1c[nH]c2ccccc12 was read as rCAG binder inactive.
Screening Cc1ccc(NC(=O)OC2CC3CC2[C@H]2CCCCN2C3)cc1 (some centres not stated) returned rCAG binder inactive.
c1csc(CCNc2ncnc3sc4c(c23)CCC4)c1 was read as rCAG binder inactive, V-ATPase pH inactive, Exocytosis inh inactive, T cell HTS inactive, Beta2AR agonist inactive, MPTP inh 102 and MPTP counter 102.
Screening CCC(=O)c1ccc(OCc2ccc(C(=O)c3ccccc3)cc2)cc1 returned rCAG binder inactive, V-ATPase pH inactive, Exocytosis inh inactive, T cell HTS inactive, Beta2AR agonist inactive, MPTP inh 101 and MPTP counter 104.
Screening C=CC[C@H]1c2ccccc2[C@H]2N3N=Cc4ccccc4[C@H]3[C@H](CCCC)C(=O)N2N1C(=O)c1ccccc1 returned rCAG binder inactive.
For CSc1cccc(NC(=O)/C=C/c2ccc(Cl)cc2)c1 the results were rCAG binder inactive, V-ATPase pH inactive, Exocytosis inh inactive, T cell HTS inactive, Beta2AR agonist inactive, MPTP inh 90 and MPTP counter 90.
Cc1onc(-c2ccccc2)c1C(=O)NNC(=O)c1ccccc1 was read as rCAG binder inactive, V-ATPase pH inactive, Exocytosis inh inactive, T cell HTS inactive, Beta2AR agonist inactive and MPTP inh inactive.
Screening CC(C)N1CCCCC(NC(=O)c2ccccc2)C1=O (configuration not stated) returned rCAG binder inactive.
Screening Cc1cccc(N(C)S(=O)(=O)c2nnc(NC(=O)c3ccco3)s2)c1 returned rCAG binder inactive, V-ATPase pH inactive, Exocytosis inh inactive, T cell HTS inactive, Beta2AR agonist inactive and MPTP inh inactive.
`CCCCN1CC(N2CCCC2)CS1(=O)=O` (configuration not stated) gave rCAG binder inactive.
`CCOC(=O)c1cnn(-c2cc(C)cc(C)c2)c1N` gave rCAG binder inactive, V-ATPase pH inactive, Exocytosis inh inactive, T cell HTS inactive, Beta2AR agonist inactive and MPTP inh inactive.
CCOC(=O)C1CCCN(S(=O)(=O)c2ccc(S(=O)(=O)N3CCCC3)cc2)C1 (configuration not stated) was read as rCAG binder inactive, V-ATPase pH inactive, Exocytosis inh inactive, T cell HTS inactive, Beta2AR agonist inactive, MPTP inh 62 and MPTP counter 74.
Screening CC(C)C(=O)N1CCC(Oc2cccnc2)CC1 returned rCAG binder inactive.

Screening data: PubChem, several laboratories
